# Laboratory results: ChEMBL document CHEMBL4715736, “Identification of anticancer agents based on the thieno[2,3-b]pyridine and 1H-pyrazole molecular scaffolds” (2016)
# What was measured:
# Type in all cases: functional
# Malme-3M = experiment: Growth inhibition of human Malme-3M cells incubated for 48 hrs by sulforhodamine B assay
# Method in brief: (§1)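 NCI60 panel at the NCI Developmental Therapeutics Program. Only compounds active in the 10 µM screen went to dose-response testing. GI50, the concentration giving 50% of maximal inhibition of proliferation, and TGI, the concentration giving total growth inhibition, were derived from the dose-response curves.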
# 786-0 [1] = experiment: Growth inhibition of human 786-0 cells assessed as cell growth at 1 uM incubated for 48 hrs by sulforhodamine B assay relative to control; settings: read-out: Activity
# Method in brief: (§2)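 NCI Developmental Therapeutics Program NCI60 panel. Compounds that were active in the 10 µM one-dose screen went on to dose–response testing. Growth at each concentration is expressed relative to untreated control (100%). GI50 (concentration giving 50% of maximal inhibition of proliferation) and TGI (concentration giving total growth inhibition) were derived from the curves.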
# OVCAR-4 = experiment: Growth inhibition of human OVCAR-4 cells assessed as cell growth at 100 uM incubated for 48 hrs by sulforhodamine B assay relative to control; settings: read-out: Activity
# UO-31 [2] = experiment: Growth inhibition of human UO-31 cells assessed as cell growth at 100 uM incubated for 48 hrs by sulforhodamine B assay relative to control; settings: read-out: Activity
# OVCAR-3 = experiment: Growth inhibition of human OVCAR-3 cells assessed as cell growth at 0.01 uM incubated for 48 hrs by sulforhodamine B assay relative to control; settings: read-out: Activity
# SW-620 = experiment: Growth inhibition of human SW-620 cells assessed as cell growth at 0.1 uM incubated for 48 hrs by sulforhodamine B assay relative to control; settings: read-out: Activity
# NCI-H322M = experiment: Growth inhibition of human NCI-H322M cells assessed as cell growth at 0.01 uM incubated for 48 hrs by sulforhodamine B assay relative to control; settings: read-out: Activity
# SF-268 [3] = experiment: Growth inhibition of human SF-268 cells assessed as cell growth at 1 uM incubated for 48 hrs by sulforhodamine B assay relative to control; settings: read-out: Activity
# HCC 2998 = experiment: Growth inhibition of human HCC 2998 cells assessed as cell growth at 1 uM incubated for 48 hrs by sulforhodamine B assay relative to control; settings: read-out: Activity; method in brief: as §2
# SN12C = experiment: Growth inhibition of human SN12C cells assessed as cell growth at 0.1 uM incubated for 48 hrs by sulforhodamine B assay relative to control; settings: read-out: Activity
# SNB-75 = experiment: Growth inhibition of human SNB-75 cells assessed as cell growth at 0.1 uM incubated for 48 hrs by sulforhodamine B assay relative to control; settings: read-out: Activity
# ACHN [4] = experiment: Growth inhibition of human ACHN cells assessed as cell growth at 100 uM incubated for 48 hrs by sulforhodamine B assay relative to control; settings: read-out: Activity
# HOP-62 [5] = experiment: Growth inhibition of human HOP-62 cells assessed as cell growth at 0.01 uM incubated for 48 hrs by sulforhodamine B assay relative to control; settings: read-out: Activity
# NCI-H226 = experiment: Growth inhibition of human NCI-H226 cells assessed as cell growth at 1 uM incubated for 48 hrs by sulforhodamine B assay relative to control; settings: read-out: Activity
# Hs-578T [6] = experiment: Growth inhibition of human Hs-578T cells assessed as cell growth at 1 uM incubated for 48 hrs by sulforhodamine B assay relative to control; settings: read-out: Activity
# 786-0 [7] = experiment: Growth inhibition of human 786-0 cells assessed as cell growth at 0.01 uM incubated for 48 hrs by sulforhodamine B assay relative to control; settings: read-out: Activity; method in brief: as §2
# K562 = experiment: Growth inhibition of human K562 cells incubated for 48 hrs by sulforhodamine B assay; method in brief: as §1
# 786-0 [8] = experiment: Growth inhibition of human 786-0 cells incubated for 48 hrs by sulforhodamine B assay; settings: for CC50: read-out: LC50 (the source's name); method in brief: as §2
# NCI-H460 = experiment: Growth inhibition of human NCI-H460 cells assessed as cell growth at 0.1 uM incubated for 48 hrs by sulforhodamine B assay relative to control; settings: read-out: Activity
# RXF 393 = experiment: Growth inhibition of human RXF 393 cells assessed as cell growth at 100 uM incubated for 48 hrs by sulforhodamine B assay relative to control; settings: read-out: Activity
# SF-268 [9] = experiment: Growth inhibition of human SF-268 cells incubated for 48 hrs by sulforhodamine B assay
# Method in brief: (§3)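 NCI DTP 60-line human tumour panel. Dose-response curves were run only for ligands active in the initial 10 µM screen. GI50 (concentration giving 50% of maximal inhibition of proliferation) and TGI (concentration giving total growth inhibition) were derived from these curves.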
# SK-MEL-5 = experiment: Growth inhibition of human SK-MEL-5 cells assessed as cell growth at 0.01 uM incubated for 48 hrs by sulforhodamine B assay relative to control; settings: read-out: Activity
# UACC-257 [10] = experiment: Growth inhibition of human UACC-257 cells assessed as cell growth at 100 uM incubated for 48 hrs by sulforhodamine B assay relative to control; settings: read-out: Activity
# ACHN [11] = experiment: Growth inhibition of human ACHN cells assessed as cell growth at 0.1 uM incubated for 48 hrs by sulforhodamine B assay relative to control; settings: read-out: Activity
# MDA-MB-468 = experiment: Growth inhibition of human MDA-MB-468 cells assessed as cell growth at 100 uM incubated for 48 hrs by sulforhodamine B assay relative to control; settings: read-out: Activity
# HOP-62 [12] = experiment: Growth inhibition of human HOP-62 cells incubated for 48 hrs by sulforhodamine B assay; method in brief: as §1
# IGROV-1 = experiment: Growth inhibition of human IGROV-1 cells assessed as cell growth at 0.01 uM incubated for 48 hrs by sulforhodamine B assay relative to control; settings: read-out: Activity
# DU-145 = experiment: Growth inhibition of human DU-145 cells assessed as cell growth at 1 uM incubated for 48 hrs by sulforhodamine B assay relative to control; settings: read-out: Activity; method in brief: as §2
# UACC-257 [13] = experiment: Growth inhibition of human UACC-257 cells assessed as cell growth at 0.1 uM incubated for 48 hrs by sulforhodamine B assay relative to control; settings: read-out: Activity
# MCF7 = experiment: Growth inhibition of human MCF7 cells assessed as cell growth at 0.1 uM incubated for 48 hrs by sulforhodamine B assay relative to control; settings: read-out: Activity
# UO-31 [14] = experiment: Growth inhibition of human UO-31 cells incubated for 48 hrs by sulforhodamine B assay; settings: for CC50: read-out: LC50 (the source's name); method in brief: as §3
# Hs-578T [15] = experiment: Growth inhibition of human Hs-578T cells assessed as cell growth at 0.01 uM incubated for 48 hrs by sulforhodamine B assay relative to control; settings: read-out: Activity
# PC-3 = experiment: Growth inhibition of human PC-3 cells assessed as cell growth at 100 uM incubated for 48 hrs by sulforhodamine B assay relative to control; settings: read-out: Activity
# UACC-62 = experiment: Growth inhibition of human UACC-62 cells assessed as cell growth at 0.01 uM incubated for 48 hrs by sulforhodamine B assay relative to control; settings: read-out: Activity
# NCI-H23 = experiment: Growth inhibition of human NCI-H23 cells assessed as cell growth at 1 uM incubated for 48 hrs by sulforhodamine B assay relative to control; settings: read-out: Activity
structure (smiles),measurement,setting,value
Cc1ccc(NC(=O)c2sc3nc4c(cc3c2N)C(=O)CCC4)cc1C,LC50,Malme-3M,> 100 µM
same,TGI,Malme-3M,> 100 µM
same,growth at 1 µM,786-0 [1],40%
same,growth at 100 µM,OVCAR-4,18%
same,growth at 100 µM,UO-31 [2],16%
same,growth at 0.01 µM,OVCAR-3,102%
same,growth at 0.1 µM,SW-620,95%
same,growth at 0.01 µM,NCI-H322M,93%
same,growth at 1 µM,SF-268 [3],57%
same,growth at 1 µM,HCC 2998,57%
same,growth at 0.1 µM,SN12C,96%
same,growth at 0.1 µM,SNB-75,70%
same,growth at 100 µM,ACHN [4],12%
same,growth at 0.01 µM,HOP-62 [5],89%
same,growth at 1 µM,NCI-H226,68%
same,growth at 1 µM,Hs-578T [6],16%
same,growth at 0.01 µM,786-0 [7],98%
same,GI50,K562,0.468 µM
same,LC50 (concentration killing 50% of cells),K562,> 100 µM
same,TGI,K562,35 µM
same,GI50,786-0 [8],0.614 µM
same,TGI,786-0 [8],> 100 µM
same,CC50,786-0 [8],> 100 µM
same,growth at 0.1 µM,NCI-H460,102%
same,growth at 100 µM,RXF 393,14%
same,GI50,SF-268 [9],3.07 µM
same,LC50 (concentration killing 50% of cells),SF-268 [9],> 100 µM
same,TGI,SF-268 [9],> 100 µM
same,growth at 0.01 µM,SK-MEL-5,95%
same,growth at 100 µM,UACC-257 [10],35%
same,growth at 0.1 µM,ACHN [11],95%
same,growth at 100 µM,MDA-MB-468,-1%
same,GI50,HOP-62 [12],0.605 µM
same,LC50,HOP-62 [12],> 100 µM
same,TGI,HOP-62 [12],> 100 µM
same,growth at 0.01 µM,IGROV-1,104%
same,growth at 1 µM,DU-145,35%
same,growth at 0.1 µM,UACC-257 [13],92%
same,growth at 0.1 µM,MCF7,86%
same,GI50,UO-31 [14],0.0505 µM
same,TGI,UO-31 [14],> 100 µM
same,CC50,UO-31 [14],> 100 µM
same,growth at 0.01 µM,Hs-578T [15],93%
CN1CCc2nc3sc(C(N)=O)c(N)c3c(-c3cccs3)c2C1,GI50,Malme-3M,5.06 µM
same,LC50,Malme-3M,> 100 µM
same,TGI,Malme-3M,38.4 µM
same,growth at 1 µM,786-0 [1],107%
same,growth at 100 µM,PC-3,6%
same,growth at 100 µM,OVCAR-4,6%
same,growth at 100 µM,UO-31 [2],6%
same,growth at 0.01 µM,OVCAR-3,110%
same,growth at 0.1 µM,SW-620,110%
same,growth at 0.01 µM,NCI-H322M,96%
same,growth at 0.01 µM,UACC-62,99%
same,growth at 1 µM,SF-268 [3],107%
same,growth at 1 µM,HCC 2998,94%
same,growth at 0.1 µM,SN12C,93%
same,growth at 0.1 µM,SNB-75,95%
same,growth at 0.01 µM,HOP-62 [5],101%
same,growth at 1 µM,NCI-H226,88%
same,growth at 1 µM,Hs-578T [6],91%
same,growth at 0.01 µM,786-0 [7],95%
same,GI50,K562,4.99 µM
same,LC50 (concentration killing 50% of cells),K562,> 100 µM
same,TGI,K562,> 100 µM
same,GI50,786-0 [8],4.41 µM
same,TGI,786-0 [8],> 100 µM
same,CC50,786-0 [8],> 100 µM
same,growth at 0.1 µM,NCI-H460,114%
same,growth at 100 µM,RXF 393,-46%
same,growth at 1 µM,NCI-H23,89%
same,GI50,SF-268 [9],3.85 µM
same,LC50 (concentration killing 50% of cells),SF-268 [9],> 100 µM
same,TGI,SF-268 [9],> 100 µM
same,growth at 0.01 µM,SK-MEL-5,96%
same,growth at 100 µM,UACC-257 [10],3%
same,growth at 100 µM,MDA-MB-468,-59%
same,GI50,HOP-62 [12],3.27 µM
same,LC50,HOP-62 [12],> 100 µM
same,TGI,HOP-62 [12],> 100 µM
same,growth at 0.01 µM,IGROV-1,111%
same,growth at 1 µM,DU-145,108%
same,growth at 0.1 µM,UACC-257 [13],105%
same,growth at 0.1 µM,MCF7,107%
same,GI50,UO-31 [14],3.47 µM
same,TGI,UO-31 [14],> 100 µM
same,CC50,UO-31 [14],> 100 µM
same,growth at 0.01 µM,Hs-578T [15],95%
